Experimental data taken from ChEMBL document CHEMBL4354828, “Discovery of Taniborbactam (VNRX-5133): A Broad-Spectrum Serine- and Metallo-β-lactamase Inhibitor for Carbapenem-Resistant Bacterial Infections” (J Med Chem, 2020).
Values after ≈ are worked out from the molar mass of the structure shown.

Tests used:
Klebsiella pneumoniae [1] = assay: Inhibition of KPC-2 in Klebsiella pneumoniae assessed as meropenem antibacterial activity at 4 ug/ml after 16 to 20 hrs by CLSI-based microbroth dilution method (Rvb >= […] ug/ml)
[2] = Inhibition of bacterial VIM-2 using nitrocefin as substrate preincubated for 15 mins followed by susbtrate addition and measured after 10 mins by spectrophotometric method; set-up: species or system Bacteria
Method in brief: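 Purified β-lactamase inhibition. IC50 values are the average of duplicates unless otherwise indicated.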

[3] = target: Beta-lactamase VIM-2 (Pseudomonas aeruginosa) (UniProt Q9K2N0); assay: Inhibition of VIM-2 in Pseudomonas aeruginosa assessed as meropenem antibacterial activity at 4 ug/ml after 16 to 20 hrs by CLSI-based microbroth dilution method (Rvb >= […] ug/ml)
[4] = Inhibition of bacterial AmpC using nitrocefin as substrate preincubated for 15 mins followed by susbtrate addition and measured after 10 mins by spectrophotometric method; set-up: species or system Bacteria
[5] = Inhibition of bacterial OXA-48 using nitrocefin as substrate preincubated for 15 mins followed by susbtrate addition and measured after 10 mins by spectrophotometric method; set-up: species or system Bacteria
Klebsiella pneumoniae [6] = assay: Inhibition of VIM-4 in Klebsiella pneumoniae assessed as meropenem antibacterial activity at 4 ug/ml after 16 to 20 hrs by CLSI-based microbroth dilution method (Rvb >= […] ug/ml)
[7] = Inhibition of bacterial KPC-2 using imipenem as substrate preincubated for 15 mins followed by susbtrate addition and measured after 10 mins by spectrophotometric method; set-up: species or system Bacteria
Klebsiella pneumoniae [8] = assay: Inhibition of OXA-48 in Klebsiella pneumoniae assessed as meropenem antibacterial activity at 4 ug/ml after 16 to 20 hrs by CLSI-based microbroth dilution method (Rvb >= […] ug/ml)

SMILES	MIC (Klebsiella pneumoniae [1])	IC50 [2]	MIC [3]	IC50 [4]	IC50 [5]	MIC (Klebsiella pneumoniae [6])	IC50 [7]	MIC (Klebsiella pneumoniae [8])
NC[C@H]1CC[C@H](CC(=O)N[C@H]2Cc3cccc(C(=O)O)c3OB2O)CC1	1 µg/mL (≈ 2.78 µM)	1600 nM	4 µg/mL (≈ 11.1 µM)	25 nM	1800 nM	8 µg/mL (≈ 22.2 µM)	100 nM	2 µg/mL (≈ 5.55 µM)
NCC(=O)N[C@H]1CC[C@H](CC(=O)N[C@H]2Cc3cccc(C(=O)O)c3OB2O)CC1	2 µg/mL (≈ 4.96 µM)	594 nM	8 µg/mL (≈ 19.8 µM)	6 nM	355 nM	8 µg/mL (≈ 19.8 µM)	34 nM	8 µg/mL (≈ 19.8 µM)
O=C(C[C@H]1CC[C@H](NCCO)CC1)N[C@H]1Cc2cccc(C(=O)O)c2OB1O	2 µg/mL (≈ 5.12 µM)	1400 nM	4 µg/mL (≈ 10.2 µM)	10 nM	7550 nM	0.5 µg/mL (≈ 1.28 µM)	17 nM	2 µg/mL (≈ 5.12 µM)
CS(=O)(=O)NCCN[C@H]1CC[C@H](CC(=O)N[C@H]2Cc3cccc(C(=O)O)c3OB2O)CC1	4 µg/mL (≈ 8.56 µM)	110 nM	16 µg/mL (≈ 34.2 µM)	6 nM	499 nM	8 µg/mL (≈ 17.1 µM)	17 nM	8 µg/mL (≈ 17.1 µM)
NCCN[C@H]1CC[C@@H](CC(=O)N[C@H]2Cc3cccc(C(=O)O)c3OB2O)CC1	8 µg/mL (≈ 20.6 µM)	130 nM	0.5 µg/mL (≈ 1.28 µM)	35 nM	670 nM	4 µg/mL (≈ 10.3 µM)	30 nM	8 µg/mL (≈ 20.6 µM)
CNCCN[C@H]1CC[C@H](CC(=O)N[C@H]2Cc3cccc(C(=O)O)c3OB2O)CC1	0.5 µg/mL (≈ 1.24 µM)	2 nM	–	11 nM	579 nM	0.5 µg/mL (≈ 1.24 µM)	12 nM	2 µg/mL (≈ 4.96 µM)
N[C@H]1CC[C@@H](CC(=O)N[C@H]2Cc3cccc(C(=O)O)c3OB2O)CC1	2 µg/mL (≈ 5.78 µM)	1670 nM	32 µg/mL (≈ 92.4 µM)	5 nM	18000 nM	32 µg/mL (≈ 92.4 µM)	120 nM	16 µg/mL (≈ 46.2 µM)
